These results are taken from ChEMBL document CHEMBL4340510, “Design, synthesis, and biological evaluation of truncated deguelin derivatives as Hsp90 inhibitors” (Eur J Med Chem, 2019).

The test system of test [1] is NCI-H1299. Nature of the test: Antiproliferative activity against human NCI-H1299 cells assessed as inhibition of cell growth at 0.1 uM after 72 hrs by MTT assay relative to control. The note with it: NCI-H1299, 72 h, read-out: GI. It is filed as functional. In short, it runs like this: (§1)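 Cells in RPMI 1640 are seeded at 4,000 cells/well and held 24 h at 37 °C, 5% CO2. Medium is replaced with compound-containing medium (DMSO ≤0.25%) for 72 h at 37 °C. MTT read-out by absorbance at 570 nm. Quadruplicate wells, repeated three times; values are means of three independent experiments.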

In test [2] the test system is NCI-H1299. Nature of the test: Antiproliferative activity against human NCI-H1299 cells assessed as inhibition of cell growth at 1 uM after 72 hrs by MTT assay relative to control. It is filed as functional. As to conditions: NCI-H1299, 72 h, read-out: GI. A digest of the protocol:
as §1

Test [3] concerns NCI-H1299. Nature of the test: Antiproliferative activity against human NCI-H1299 cells assessed as inhibition of cell growth at 10 uM after 72 hrs by MTT assay relative to control. It is filed as functional. As to conditions: NCI-H1299, 72 h, read-out: GI. In short, it runs like this:
as §1

Test [4] deals with NCI-H1299. Nature of the test: Antiproliferative activity against human NCI-H1299 cells after 72 hrs by MTT assay. As to conditions: NCI-H1299, 72 h. It is filed as functional, cell-based. A digest of the protocol: as §1
For test [5], the system named is MCF7. Nature of the test: Antiproliferative activity against human MCF7 cells after 72 hrs by MTT assay. It is filed as functional, cell-based. The note with it: MCF7, 72 h. In short, it runs like this: as §1
Test [6] concerns A549. Nature of the test: Antiproliferative activity against human A549 cells after 72 hrs by MTT assay. The note with it: A549, 72 h. It is filed as functional, cell-based. A digest of the protocol: as §1
The target in test [7] is Heat shock protein HSP 90-alpha (Homo sapiens, UniProt P07900). Nature of the test: Inhibition of FITC-geldanamycin binding to recombinant human full-length C-terminal His-tagged HSP90alpha […] (1 to 732 residues) expressed in Escherichia coli after 1 hr by fluorescence polarization assay.

For the compound `COc1cc(CC(=O)c2ccc3c(c2OC)C=CC(C)(C)O3)cc(OC)c1OC`, the inhibition of growth at 0.1 µM in test [1] is 9.6%. Further, in test [2], the inhibition of growth at 1 µM was found to be 27.4%. In addition, the inhibition of growth at 10 µM in test [3] amounted to 58.3%. Besides, the IC50 turned out to be 7.2 µM in test [4], 5.08 µM in test [5], 6.15 µM in test [6] and 0.63 µM in test [7].

Turning to `COc1cc(CC(=O)c2ccc3c(c2OC)CCC(C)(C)O3)cc(OC)c1OC`, the inhibition of growth at 0.1 µM in test [1] is 11%. Also, in test [2], the inhibition of growth at 1 µM is 30.6%. In addition, the inhibition of growth at 10 µM in test [3] is 67.5%. Moreover, the 50% inhibitory concentration (IC50) was determined as 5.72 µM in test [4], 5.22 µM in test [5], 5.33 µM in test [6] and 0.28 µM in test [7].

On to `COc1ccc(C(C)C(=O)c2ccc3c(c2OC)C=CC(C)(C)O3)cc1` (stereo not drawn), for which the inhibition of growth at 0.1 µM in test [1] turned out to be 7.1%. The inhibition of growth at 1 µM in test [2] was 10.8%. Further, in test [3], the inhibition of growth at 10 µM was 13.3%.

`COc1cc(CC(=O)c2ccc3c(c2O)C=CC(C)(C)O3)cc(OC)c1OC`: the inhibition of growth at 0.1 µM in test [1] was found to be 9.7%. Moreover, the inhibition of growth at 1 µM in test [2] turned out to be 19.7%. For the same compound, the inhibition of growth at 10 µM in test [3] was 49%. Moreover, the half-inhibitory concentration (IC50) in test [4] worked out at 12 µM; in test [5], 11.2 µM; in test [6], 13.1 µM; in test [7] it was 0.43 µM.

Regarding `COc1cc(/C=C/C(=O)c2ccc3c(c2O)C=CC(C)(C)O3)cc(OC)c1OC`, the inhibition of growth at 0.1 µM in test [1] was found to be 3.8%. In test [2], the inhibition of growth at 1 µM came to 8.7%. The inhibition of growth at 10 µM in test [3] came out at 12.3%.

As to `COc1ccc(/C=C/C(=O)c2ccc3c(c2O)C=CC(C)(C)O3)cc1OC`, the inhibition of growth at 0.1 µM in test [1] is 5.3%. The inhibition of growth at 1 µM in test [2] worked out at 6.4%. Also, the inhibition of growth at 10 µM in test [3] was 10.7%.

In the case of `COc1ccc(CC(=O)c2ccc3c(c2O)C=CC(C)(C)O3)cc1OC`, in test [1], the inhibition of growth at 0.1 µM was found to be 4.8%. Also, the inhibition of growth at 1 µM in test [2] stood at 8.2%. The inhibition of growth at 10 µM in test [3] amounted to 45.3%.

In the case of `COc1cc2c(cc1OC)[C@@H]1C(=O)c3ccc4c(c3O[C@@H]1CO2)C=CC(C)(C)O4` [DEGUELIN], the inhibition of growth at 0.1 µM in test [1] was determined as 9.9%. Further, in test [2], the inhibition of growth at 1 µM was 28.5%. For the same compound, the inhibition of growth at 10 µM in test [3] stood at 65.3%. Also, the IC50 in test [4] was 5.67 µM; in test [5], 8.17 µM; in test [6], 6.05 µM; in test [7], 1.63 µM.

For `COc1ccc(/C=C/c2ccc3c(c2OC)C=CC(C)(C)O3)cc1OC`, the inhibition of growth at 0.1 µM in test [1] is 5.2%. In addition, the inhibition of growth at 1 µM in test [2] was 8.6%. Moreover, in test [3], the inhibition of growth at 10 µM amounted to 14.4%.

Take `CC1(C)C=Cc2c(ccc(C(=O)Cc3ccccc3)c2O)O1`: the inhibition of growth at 0.1 µM in test [1] worked out at 3.9%. Also, in test [2], the inhibition of growth at 1 µM turned out to be 7.8%. For the same compound, the inhibition of growth at 10 µM in test [3] turned out to be 15.1%.

For `COc1ccc(CC(=O)c2ccc3c(c2O)C=CC(C)(C)O3)cc1`, the inhibition of growth at 0.1 µM in test [1] came to 6.1%. Moreover, the inhibition of growth at 1 µM in test [2] amounted to 7.1%. In addition, the inhibition of growth at 10 µM in test [3] came to 16.1%.

On to `COc1ccc(CC(=O)c2ccc3c(c2OC(C)=O)C=CC(C)(C)O3)cc1OC`, for which, in test [1], the inhibition of growth at 0.1 µM is 4.1%. Also, the inhibition of growth at 1 µM in test [2] is 6.2%. The inhibition of growth at 10 µM in test [3] turned out to be 19.5%.

For `COc1c(C(=O)Cc2ccccc2)ccc2c1C=CC(C)(C)O2`, the inhibition of growth at 0.1 µM in test [1] stood at 5.6%. Moreover, in test [2], the inhibition of growth at 1 µM was determined as 9.3%. Also, in test [3], the inhibition of growth at 10 µM is 11.3%.

With `COc1ccc(OC)c(CC(=O)c2ccc3c(c2OC)C=CC(C)(C)O3)c1`, the inhibition of growth at 0.1 µM in test [1] was 4.7%. Besides, the inhibition of growth at 1 µM in test [2] came to 10.4%. In test [3], the inhibition of growth at 10 µM was 38.2%.

Turning to `CC(C)c1cc(C(=O)N2Cc3ccc(CN4CCN(C)CC4)cc3C2)c(O)cc1O` [ONALESPIB], in test [1], the inhibition of growth at 0.1 µM amounted to 94.8%. In addition, the inhibition of growth at 1 µM in test [2] amounted to 96.8%. Moreover, the inhibition of growth at 10 µM in test [3] is 95.7%. Besides, the concentration for half-maximal inhibition (IC50) turned out to be 0.37 µM in test [4], 0.29 µM in test [5], 0.44 µM in test [6] and 0.02 µM in test [7].

For `COc1ccc(CC(=O)c2ccc3c(c2OC)C=CC(C)(C)O3)cc1OC`, the inhibition of growth at 0.1 µM in test [1] was determined as 5.1%. In addition, the inhibition of growth at 1 µM in test [2] was 10.7%. For the same compound, the inhibition of growth at 10 µM in test [3] worked out at 47.3%. Also, the IC50 in test [4] amounted to 11.8 µM; in test [5], 6.88 µM; in test [6], 6 µM; in test [7], 0.09 µM.

As for `COc1cc(CC(=O)c2ccc3c(c2OC)C=CC(C)(C)O3)cc(OC)c1`, the inhibition of growth at 0.1 µM in test [1] came to 7.1%. Also, the inhibition of growth at 1 µM in test [2] was 10.2%. For the same compound, the inhibition of growth at 10 µM in test [3] amounted to 40.1%.

On to `CC1(C)C=Cc2c(ccc(C(=O)Cc3ccc(Cl)c(Cl)c3)c2O)O1`, for which the inhibition of growth at 0.1 µM in test [1] stood at 8.3%. Moreover, the inhibition of growth at 1 µM in test [2] is 9.1%. Further, the inhibition of growth at 10 µM in test [3] amounted to 11.5%.

With `COc1c(C(=O)Cc2ccc3c(c2)OCCO3)ccc2c1C=CC(C)(C)O2`, the inhibition of growth at 0.1 µM in test [1] was determined as 3.5%. In test [2], the inhibition of growth at 1 µM was found to be 6.5%. In addition, the inhibition of growth at 10 µM in test [3] worked out at 28.1%.

`COc1ccc(CCC(=O)c2ccc3c(c2O)C=CC(C)(C)O3)cc1OC`: the inhibition of growth at 0.1 µM in test [1] was found to be 3.6%. The inhibition of growth at 1 µM in test [2] was 8.5%. For the same compound, the inhibition of growth at 10 µM in test [3] was 30.1%.

Regarding `COc1ccc(CC(=O)c2ccc3c(c2OC)C=CC(C)(C)O3)cc1`, in test [1], the inhibition of growth at 0.1 µM stood at 3.6%. The inhibition of growth at 1 µM in test [2] is 7.3%. Moreover, the inhibition of growth at 10 µM in test [3] was 10.6%.

For the compound `COc1ccc(CC(O)c2ccc3c(c2OC)C=CC(C)(C)O3)cc1OC` (stereo not drawn), the inhibition of growth at 0.1 µM in test [1] was 6.5%. Besides, the inhibition of growth at 1 µM in test [2] turned out to be 10.8%. The inhibition of growth at 10 µM in test [3] is 19.8%.

Consider `COc1ccc(C(Cc2ccccc2)C(=O)c2ccc3c(c2OCc2ccccc2)C=CC(C)(C)O3)cc1OC` (stereo not drawn), for which, in test [1], the inhibition of growth at 0.1 µM worked out at 2.1%. Besides, the inhibition of growth at 1 µM in test [2] came out at 2.5%. For the same compound, the inhibition of growth at 10 µM in test [3] is 9.9%.

`COc1c(C(=O)C(C)c2ccccc2)ccc2c1C=CC(C)(C)O2` (stereo not drawn): in test [1], the inhibition of growth at 0.1 µM stood at 4.5%. In test [2], the inhibition of growth at 1 µM came out at 6.5%. Further, the inhibition of growth at 10 µM in test [3] amounted to 15.5%.

Turning to `COc1ccc(CC(=O)c2ccc3c(c2OC)CCC(C)(C)O3)cc1OC`, the inhibition of growth at 0.1 µM in test [1] is 7.2%. Also, the inhibition of growth at 1 µM in test [2] stood at 12.4%. For the same compound, the inhibition of growth at 10 µM in test [3] was found to be 49.3%. Besides, the IC50 in test [4] was determined as 12.6 µM; in test [5], 7.86 µM; in test [6], 7.2 µM; in test [7], 0.15 µM.
